ChEMBL document CHEMBL4609986 (Bioorg Med Chem, 2020)

Legend:
[1] = biological target: T1, Tyrosine-protein kinase ABL1 (Homo sapiens, UniProt P00519); assay: Inhibition of wild-type human non-phosphorylated ABL1 (S229 to K512 residues) expressed in mammalian expression system assessed as residual activity at 500 nM by Kinomescan method relative to control
Procedure, shortened: (§1)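 Kinase panel of 468 kinases, scored as residual activity at 100 nM or 500 nM test compound.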

AURKB (Aurora kinase B) [2] = biological target: T2, AURKB (Aurora kinase B) (Homo sapiens, UniProt Q96GD4); assay: Inhibition of AURKB in human HEK293T cells assessed as reduction in cell viability at 90 to 270 nM measured after 48 hrs in presence of 40 nM MLN-8054 relative to control; type: cell-based, HEK-293T
T2 sequence (Q96GD4 whole entry): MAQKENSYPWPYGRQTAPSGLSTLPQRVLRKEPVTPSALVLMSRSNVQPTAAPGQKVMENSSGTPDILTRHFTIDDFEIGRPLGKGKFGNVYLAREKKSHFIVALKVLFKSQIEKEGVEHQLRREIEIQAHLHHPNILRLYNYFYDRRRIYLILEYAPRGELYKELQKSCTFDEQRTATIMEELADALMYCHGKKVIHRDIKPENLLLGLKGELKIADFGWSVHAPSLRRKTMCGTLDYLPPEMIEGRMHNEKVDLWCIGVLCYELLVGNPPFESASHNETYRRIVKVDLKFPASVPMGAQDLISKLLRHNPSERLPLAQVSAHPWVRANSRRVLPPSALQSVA
Procedure, shortened: (§2)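 HEK293T cells treated 48 h with the compound alone or combined with a second kinase inhibitor at the stated level, then fixed, stained and counted. Cell number expressed as a percentage of untreated wells; n = 4-16.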

AURKB (Aurora kinase B) [3] = biological target: T2, AURKB (Aurora kinase B); assay: Inhibition of AURKB in human HEK293T cells assessed as reduction in cell viability at 90 nM measured after 48 hrs in presence of 3 uM MK-5108 relative to control; type: cell-based, HEK-293T; procedure, shortened: as §2
Homo sapiens = species: Homo sapiens; assay: Selectivity index, ratio of CC50 for human HEK293T cells transfected with DYRK1A co-tranfected with Renilla plasmid, pGL3-NFAT and NFATc1 assessed as reduction in luciferase activity by measuring cell number to EC50 for human DYRK1A transfected in HEK293T cells co-transfected with Renilla plasmid, pGL3-NFAT and NFATc1 assessed as derepression of NFAT-dependent luciferase activity measured after 48 hrs by luciferase assay; type: cell-based
Procedure, shortened: (§3)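 HEK293T cells transfected with PEI using DYRK1A, Renilla plasmid, IL-2-based pGL3-NFAT firefly reporter and NFATc1. Next day the same transfected population was split into 96-well plates; 6 h later cells were treated for 48 h (11-point dose curve, n = 4), then lysed. EC50 from firefly/Renilla ratio, 4-parameter agonist fit. CC50 from loss of constitutive Renilla signal, 4-parameter inhibitor fit.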

[4] = Selectivity index, ratio of CC50 for mouse R7T1 cells assessed as reduction in cell viability measured after 48 hrs by Hoechst 33342 staining based analysis to MEC for inhibition of DYRK1A in human pancreatic islets assessed as induction of pancreatic beta-cells replication measured after 48 hrs by Hoechst 33342 staining based analysis
[5] = biological target: Dual specificity mitogen-activated protein kinase kinase 2 (Homo sapiens) (UniProt P36507); assay: Inhibition of wild-type human full length MEK2 (M1 to V400 residues) expressed in mammalian expression system assessed as residual activity at 500 nM by Kinomescan method relative to control; procedure, shortened: as §1
Chain of Dual specificity mitogen-activated protein kinase kinase 2 (Homo sapiens) (P36507 whole entry, the tested form may be a part): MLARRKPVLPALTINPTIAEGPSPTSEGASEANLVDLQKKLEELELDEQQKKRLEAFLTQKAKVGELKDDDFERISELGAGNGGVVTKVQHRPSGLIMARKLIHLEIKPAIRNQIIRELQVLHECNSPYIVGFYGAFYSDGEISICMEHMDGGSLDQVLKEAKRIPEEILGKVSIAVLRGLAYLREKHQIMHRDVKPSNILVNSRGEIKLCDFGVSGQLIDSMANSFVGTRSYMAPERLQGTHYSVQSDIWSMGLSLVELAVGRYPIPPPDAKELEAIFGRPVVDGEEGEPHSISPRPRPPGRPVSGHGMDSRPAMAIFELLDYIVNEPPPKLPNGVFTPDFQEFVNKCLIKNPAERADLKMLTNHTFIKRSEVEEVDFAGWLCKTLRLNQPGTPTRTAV

AURKB (Aurora kinase B) [6] = biological target: T2, AURKB (Aurora kinase B); assay: Inhibition of AURKB in human HEK293T cells assessed as reduction in cell viability at 30 nM measured after 48 hrs in presence of 3 uM MK-5108 relative to control; type: cell-based, HEK-293T; procedure, shortened: as §2
[7] = biological target: T1, Tyrosine-protein kinase ABL1; assay: Inhibition of ABL1 in human HEK293T cells assessed as cell death at 30 to 270 nM measured after 48 hrs in presence of 1 uM dasatinib; type: cell-based; conditions: hek-293t, 0.27 µM; procedure, shortened: as §2
[8] = biological target: T1, Tyrosine-protein kinase ABL1; assay: Inhibition of ABL1 in human HEK293T cells assessed as cell death at 30 to 270 nM measured after 48 hrs in presence of 1 uM imatinib; type: cell-based; conditions: hek-293t, 0.27 µM, in the assay text read “3 uM imatinib” for “1 uM imatinib”; procedure, shortened: as §2
[9] = Cytotoxicity against mouse R7T1 cells assessed as reduction in cell viability measured after 48 hrs by Hoechst 33342 staining based analysis
Procedure, shortened: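 Mouse R7T1 β-cells cultured in high-glucose DMEM with 10% FBS, doxycycline and pyruvate, plated at 25,000 cells/well. Treated in quadruplicate 6 h later (0.169–10,000 nM) for 48 h. Cells fixed in paraformaldehyde and stained with 4 μM Hoechst 33342; nuclei counted by high-content imaging.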

[10] = Half life in human liver microsomes at 1 uM preincubated for 10 mins followed by NADPH addition and measured up to 40 mins by LC-MS/MS analysis; type: ADME, Microsome
Procedure, shortened: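 Human or mouse liver microsomes, each run separately, in 100 mM KxPO4 pH 7.4 with 10 mM MgCl2 and 1 μM test compound. Pre-incubated 10 min at 37 °C, then started with 1 mM NADPH. Quenched in acetonitrile stop solution at 0, 10, 20 and 40 min, centrifuged, diluted and analysed by LC-MS/MS.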

[11] = biological target: T3, Dual specificity tyrosine-phosphorylation-regulated kinase 1A (Homo sapiens, UniProt Q13627); assay: Inhibition of human DYRK1A transfected in HEK293T cells co-transfected with Renilla plasmid, pGL3-NFAT and NFATc1 assessed as derepression of NFAT-dependent luciferase activity measured after 48 hrs by luciferase assay; type: cell-based, HEK-293T; procedure, shortened: as §3
[12] = Apparent permeability in human Caco2 cells measured after 2 hrs by LC-MS/MS analysis; type: ADME, cell-based, Caco-2; conditions: Caco-2
Procedure, shortened: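 Caco-2 monolayers grown on polycarbonate filter inserts (5 × 10⁵ cells/well seeded) and differentiated 21 ± 4 days. Transport run in HBSS with 25 mM HEPES, pH 7.4, 37 °C; compound added donor side. Receiver sampled over 2 h, donor at 0 and 2 h; LC-MS/MS with internal standard. Papp = (dC_rec/dt)/(A × C0,donor) × 10^6.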

AURKB (Aurora kinase B) [13] = biological target: T2, AURKB (Aurora kinase B); assay: Inhibition of AURKB in human HEK293T cells assessed as reduction in cell viability at 90 to 270 nM measured after 48 hrs in presence of 40 nM AZD-1152-HQPA relative to control; type: cell-based, HEK-293T; procedure, shortened: as §2
[14] = biological target: Dual specificity mitogen-activated protein kinase kinase 1 (Homo sapiens) (UniProt Q02750); assay: Inhibition of wild-type human full length MEK1 (M1 to V393 residues) expressed in mammalian expression system assessed as residual activity at 500 nM by Kinomescan method relative to control; procedure, shortened: as §1
Chain of Dual specificity mitogen-activated protein kinase kinase 1 (Homo sapiens) (Q02750 whole entry, the tested form may be a part): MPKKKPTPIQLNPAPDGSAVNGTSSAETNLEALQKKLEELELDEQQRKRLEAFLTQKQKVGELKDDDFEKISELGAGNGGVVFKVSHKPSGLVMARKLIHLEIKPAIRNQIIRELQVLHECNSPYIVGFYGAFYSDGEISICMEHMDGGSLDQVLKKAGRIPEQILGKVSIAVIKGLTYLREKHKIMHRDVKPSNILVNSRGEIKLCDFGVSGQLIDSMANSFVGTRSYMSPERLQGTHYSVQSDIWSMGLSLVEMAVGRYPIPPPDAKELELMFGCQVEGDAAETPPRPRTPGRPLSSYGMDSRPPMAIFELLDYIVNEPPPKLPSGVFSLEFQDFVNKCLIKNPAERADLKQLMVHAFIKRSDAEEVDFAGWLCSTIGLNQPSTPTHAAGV

[15] = biological target: T3, Dual specificity tyrosine-phosphorylation-regulated kinase 1A; assay: Inhibition of wild-type human partial length DYRK1A (H129 to S509 residues) expressed in mammalian expression system assessed as residual activity at 500 nM by Kinomescan method relative to control; procedure, shortened: as §1
[16] = biological target: T4, Aurora kinase A (Homo sapiens) (UniProt O14965); assay: Inhibition of wild-type human partial length AURKA (E122 to K401 residues) expressed in mammalian expression system assessed as residual activity at 500 nM by Kinomescan method relative to control; procedure, shortened: as §1
T4 sequence (whole entry): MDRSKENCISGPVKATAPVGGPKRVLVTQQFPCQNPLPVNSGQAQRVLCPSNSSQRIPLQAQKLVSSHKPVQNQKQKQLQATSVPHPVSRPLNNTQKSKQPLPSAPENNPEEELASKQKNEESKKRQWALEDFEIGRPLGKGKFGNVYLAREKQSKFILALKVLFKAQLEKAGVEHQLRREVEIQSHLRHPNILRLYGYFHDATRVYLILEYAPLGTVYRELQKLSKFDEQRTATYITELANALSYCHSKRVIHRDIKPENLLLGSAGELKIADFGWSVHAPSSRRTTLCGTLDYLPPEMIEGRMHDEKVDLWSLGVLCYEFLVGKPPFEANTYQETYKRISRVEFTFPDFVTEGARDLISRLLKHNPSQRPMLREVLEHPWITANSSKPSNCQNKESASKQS

AURKB (Aurora kinase B) [17] = biological target: T2, AURKB (Aurora kinase B); assay: Inhibition of AURKB in human HEK293T cells assessed as reduction in cell viability at 270 nM measured after 48 hrs in presence of 3 uM MK-5108 relative to control; type: cell-based, HEK-293T; procedure, shortened: as §2
HEK-293T = assay: Cytotoxicity against human HEK293T cells transfected with DYRK1A co-tranfected with Renilla plasmid, pGL3-NFAT and NFATc1 assessed as reduction in luciferase activity by measuring cell number; type: cell-based; conditions: hek-293t; procedure, shortened: as §3
Aurora kinase B [18] = biological target: T5, Aurora kinase B (Homo sapiens, UniProt Q96GD4); assay: Inhibition of wild-type human partial length AURKB (D25 to A303 residues) expressed in mammalian expression system assessed as residual activity at 500 nM by Kinomescan method relative to control; procedure, shortened: as §1
T5 sequence (Q96GD4 whole entry, the tested form may be a part): as the sequence (Q96GD4 whole entry) above

[19] = biological target: Maternal embryonic leucine zipper kinase (Homo sapiens, UniProt Q14680); assay: Inhibition of wild-type human full length MELK (M1 to V651 residues) expressed in bacterial expression system assessed as residual activity at 500 nM by Kinomescan method relative to control; procedure, shortened: as §1
Chain of Maternal embryonic leucine zipper kinase (Q14680 whole entry, looked up, the tested form may be a part): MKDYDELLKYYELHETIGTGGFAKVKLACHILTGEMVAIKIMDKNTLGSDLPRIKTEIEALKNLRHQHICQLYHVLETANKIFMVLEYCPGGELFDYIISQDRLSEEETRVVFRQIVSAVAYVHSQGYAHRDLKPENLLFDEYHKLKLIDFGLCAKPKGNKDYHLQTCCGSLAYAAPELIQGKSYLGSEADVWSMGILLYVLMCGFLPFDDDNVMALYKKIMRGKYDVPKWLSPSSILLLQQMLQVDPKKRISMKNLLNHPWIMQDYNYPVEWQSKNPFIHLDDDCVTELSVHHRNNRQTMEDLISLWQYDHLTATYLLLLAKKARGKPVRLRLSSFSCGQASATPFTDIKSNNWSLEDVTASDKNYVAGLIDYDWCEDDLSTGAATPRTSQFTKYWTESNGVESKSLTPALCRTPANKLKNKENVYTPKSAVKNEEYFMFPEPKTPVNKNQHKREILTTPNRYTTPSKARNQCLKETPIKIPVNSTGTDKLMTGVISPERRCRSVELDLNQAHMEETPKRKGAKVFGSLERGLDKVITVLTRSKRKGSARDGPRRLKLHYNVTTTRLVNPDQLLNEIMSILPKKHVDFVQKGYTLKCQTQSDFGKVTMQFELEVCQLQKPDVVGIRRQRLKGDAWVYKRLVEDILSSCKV

[20] = biological target: T3, Dual specificity tyrosine-phosphorylation-regulated kinase 1A; assay: Inhibition of DYRK1A in human pancreatic islets assessed as induction of pancreatic beta-cells replication measured after 48 hrs by Hoechst 33342 staining based analysis
Procedure, shortened: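 Human islets (85-95% purity) rested 12 h in low-glucose DMEM with 10% FBS and 20 nM exendin-4. Dispersed to single cells and plated on 804G-conditioned-matrix 384-well plates for 48 h. Treated 48 h, then fixed with 4% PFA. Stained with anti-insulin, anti-Ki-67 and 4 μM Hoechst 33342; Ki67+Insulin+/Insulin+ scored by high-content imaging against per-plate cutoffs.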

Aurora kinase B [21] = biological target: T5, Aurora kinase B; assay: Inhibition of AURKB in human HEK293T cells assessed as reduction in cell viability at 270 nM measured after 48 hrs in presence of 10 uM TAK-733; type: cell-based; conditions: hek-293t, 0.27 µM; procedure, shortened: as §2
Aurora kinase B [22] = biological target: T5, Aurora kinase B; assay: Inhibition of AURKB in human HEK293T cells assessed as reduction in cell viability at 30 to 70 nM measured after 48 hrs; type: cell-based; conditions: hek-293t, 0.27 µM, in the assay text read “30 to 270 nM” for “30 to 70 nM”; procedure, shortened: as §2
[23] = biological target: T1, Tyrosine-protein kinase ABL1; assay: Inhibition of wild-type human phosphorylated ABL1 (S229 to K512 residues) expressed in mammalian expression system assessed as residual activity at 500 nM by Kinomescan method relative to control; procedure, shortened: as §1

T1 sequence (P00519 whole entry, the tested form may be a part): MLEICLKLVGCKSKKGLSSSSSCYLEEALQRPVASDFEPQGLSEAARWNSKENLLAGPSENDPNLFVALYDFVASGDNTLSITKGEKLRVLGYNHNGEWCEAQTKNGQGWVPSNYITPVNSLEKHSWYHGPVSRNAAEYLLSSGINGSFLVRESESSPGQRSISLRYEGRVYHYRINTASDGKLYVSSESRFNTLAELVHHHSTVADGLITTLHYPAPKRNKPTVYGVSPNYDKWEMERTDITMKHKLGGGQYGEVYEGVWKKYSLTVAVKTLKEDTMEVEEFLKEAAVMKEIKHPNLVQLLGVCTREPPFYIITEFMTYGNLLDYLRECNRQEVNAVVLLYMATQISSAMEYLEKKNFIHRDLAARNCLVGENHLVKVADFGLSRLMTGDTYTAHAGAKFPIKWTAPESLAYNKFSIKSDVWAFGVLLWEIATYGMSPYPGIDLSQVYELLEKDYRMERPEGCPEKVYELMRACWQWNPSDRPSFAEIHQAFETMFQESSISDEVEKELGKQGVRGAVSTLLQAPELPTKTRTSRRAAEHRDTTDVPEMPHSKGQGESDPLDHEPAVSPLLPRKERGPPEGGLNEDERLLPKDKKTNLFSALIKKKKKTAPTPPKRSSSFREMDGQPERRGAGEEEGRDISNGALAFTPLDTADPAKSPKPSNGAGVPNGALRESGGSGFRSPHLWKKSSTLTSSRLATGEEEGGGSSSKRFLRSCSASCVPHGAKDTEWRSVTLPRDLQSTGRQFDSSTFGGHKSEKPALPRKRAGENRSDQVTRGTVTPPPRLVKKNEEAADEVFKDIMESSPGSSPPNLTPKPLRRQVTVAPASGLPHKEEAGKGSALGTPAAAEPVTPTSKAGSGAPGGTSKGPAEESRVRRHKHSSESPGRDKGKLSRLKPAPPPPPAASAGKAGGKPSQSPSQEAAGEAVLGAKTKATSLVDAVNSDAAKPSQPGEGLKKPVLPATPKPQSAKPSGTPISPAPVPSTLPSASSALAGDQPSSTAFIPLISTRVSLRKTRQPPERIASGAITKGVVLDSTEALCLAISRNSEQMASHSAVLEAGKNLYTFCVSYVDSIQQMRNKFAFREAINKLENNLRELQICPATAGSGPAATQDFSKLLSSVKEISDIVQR

Activity [1]: 43%
Activity [5]: 55%
t1/2 [10]: 32 min
EC50 [11]: 0.223 µM
Papp at 2 h [12]: 4.03 ×10⁻⁶ cm/s
Activity [14]: 69%
Activity [15]: 0%
Activity [16]: 97%
Activity (Aurora kinase B [18]): 67%
Activity [19]: 4.7%
MEC [20]: 27 nM
Activity [23]: 43%
SMILES: CCOC(=O)c1cnc2ccc(-c3ccncc3)nc2c1N[C@H]1CC[C@H](CN(C)C)CC1
inhibition at 48 h, up to 0.27 µM (AURKB (Aurora kinase B) [2]): 50%
inhibition at 48 h, 0.09 µM (AURKB (Aurora kinase B) [3]): 36%
Ratio CC50/EC50 (Homo sapiens): 36
Selectivity Index [4]: 143
inhibition at 48 h, 0.03 µM (AURKB (Aurora kinase B) [6]): 31%
inhibition (INH) [7]: Not Active
inhibition (INH) [8]: Not Active
CC50 [9]: 3.86 µM
inhibition at 48 h, up to 0.27 µM (AURKB (Aurora kinase B) [13]): 67%
inhibition at 48 h, 0.27 µM (AURKB (Aurora kinase B) [17]): 34%
CC50 (HEK-293T): 8.05 µM
inhibition (INH) (Aurora kinase B [21]): Not Active
inhibition (INH) (Aurora kinase B [22]): Not Active
